# L major viab: Leishmania major promastigote growth inhibition. Leishmania major promastigotes, resazurin fluorescence viability. inhibition, % at 10 µM. 200,000 compounds, 9% hits. AID 1063; in the data active means inhibition above about 50%;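 further: promastigotes grown with compound for 44 hours at 28 °C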
# m-calpain inh: calpain II (pig) inhibition; purified calpain II, fluorogenic peptide substrate, 30 min; inhibition, % at 16 µM; 220,000 compounds, 0.37% hits;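 active means inhibition above about 50%, limit read from the data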
# PMI activator: increases human mannose-6-phosphate isomerase activity | AID 1214 | activation factor at 20 µM | 190,000 compounds, 0.005% hits | purified human PMI, coupled resazurin fluorescence, 20 min; stronger effect = higher value; 1 = vehicle control, 0 substrate-free wells | P34949;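 active means activation factor of 2 or more at 20 µM, relative to plate controls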
# Target sequence (P34949 whole entry, looked up): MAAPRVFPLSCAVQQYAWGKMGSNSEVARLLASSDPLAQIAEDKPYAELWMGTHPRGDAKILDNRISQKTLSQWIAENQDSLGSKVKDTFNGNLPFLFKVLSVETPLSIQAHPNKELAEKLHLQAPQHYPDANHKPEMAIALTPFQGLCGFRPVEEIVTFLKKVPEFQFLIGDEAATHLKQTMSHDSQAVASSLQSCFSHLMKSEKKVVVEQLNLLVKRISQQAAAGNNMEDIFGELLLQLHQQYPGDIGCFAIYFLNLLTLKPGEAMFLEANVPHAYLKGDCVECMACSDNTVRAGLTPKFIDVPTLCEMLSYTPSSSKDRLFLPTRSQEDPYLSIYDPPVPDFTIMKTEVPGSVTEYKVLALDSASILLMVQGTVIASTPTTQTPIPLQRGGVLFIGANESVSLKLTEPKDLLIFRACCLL
# Rad51 HR inh: blocks human Rad51 in homologous recombination | inhibition, % at 10 µM | hRad51 DNA strand exchange, fluorescence dequenching | 200,000 compounds, 0.085% hits | AID 1385;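 active means inhibition above 40% at the single screening dose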;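 further: 0% = DMSO control wells and 100% = blanks with heterologous ssDNA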
#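 Test system: preformed human Rad51 ssDNA filaments. Compound dosing: single dose, 10 µM final compound. Incubation: filaments 15 min 37 °C, then compound 30 min. Technique: FRET fluorescence dequenching, excitation 485 nm, emission 520 nm. Read-out basis: percent inhibition from fluorescence, normalised to plate control and blank means. Benchmarks: plate controls and plate blanks.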
# WT yeast gro inh: growth inhibition of WT yeast, mitochondrial fusion screen; inhibition, % at 10 µM; mitochondrial fusion phenotypic screen, WT strain; 190,000 compounds, 2.1% hits; in the data active means inhibition above about 58%; tested in S. cerevisiae
# PMI act satM6P: PMI (human) activation, high substrate; coupled PMI enzyme assay, resazurin fluorescence, 20 min; stronger effect = higher value; 1 = untreated enzyme, 0 = substrate-free blank; 190,000 compounds, 0.34% hits; activation factor at 20 µM; P34949;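 active means activation factor of 2 or more at 20 µM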
#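 Test system: Human PMI in coupled enzyme assay | Input: 15 ng/mL PMI | Medium: HEPES-buffered pH 7.4 with magnesium and detergent | Compound: One concentration, 20 µM, in 1% DMSO | Incubation: Enzyme reaction with compound 20 min at room temperature | Detection: Diaphorase-driven resazurin-to-resorufin fluorescence, excitation 544, emission 590 nm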
# Numbers without * were called inactive; i = inactive; · = no result shown. Most compounds without a hit are left out; they make up all but 9.8% or so of the library.
SMILES,L major viab,m-calpain inh,PMI activator,Rad51 HR inh,WT yeast gro inh,PMI act satM6P
COc1ccc(CCCc2nnc(SCC(=O)Nc3ccc(C)c(C)c3)o2)cc1,4,60*,0.8,2,2,0.9
Cc1ccc(CN2CCN(Cc3cccc(-n4cccn4)c3)CC2CCO)cc1 (stereo not drawn),80*,10,1.1,·,7,1
Cc1ccsc1C1NC(=O)c2c(sc3c2CCN(C)C3)N1 (stereo not drawn),88*,-41,0.9,-36,11,0.7
CC1CCC(N2CCN(S(C)(=O)=O)CC2)CC1 (stereo not drawn),89*,12,0.8,4,2,1
Cc1cc(/C=C2\SC(=S)N(Cc3ccco3)C2=O)c(C)n1-c1cccnc1,5,-36,0.8,·,-17,0.7
CC(C)(C)NC(=O)C(c1ccc(F)cc1)N(CCc1ccccc1)C(=O)c1ccn[nH]1 (stereo not drawn),14,29,·,-7,4,·
Cc1ccc(S(=O)(=O)N2CCC(C(=O)NNC(=O)c3ccncc3)CC2)cc1,3,-20,0.9,-11,-4,0.9
COC(=O)c1ccc(OC(=O)CCN2c3ccccc3Sc3ccccc32)cc1,-6,11,0.9,-3,61*,1
COc1ccc(CN(C(=S)Nc2ccccc2)C2CC(=O)N(c3ccc(F)cc3)C2=O)cc1 (stereo not drawn),91*,14,0.8,0,16,0.9
CCCc1cc(=O)n(-c2nc3ccccc3s2)[nH]1,·,-18,·,18,·,·
O=C1c2cccc3cccc(c23)C(=O)N1CCN1CCN(C(=S)Nc2ccc(F)cc2)CC1,59*,29,1.1,-3,-4,1
CC(=O)NC(Cc1c[nH]c2ccccc12)C(=O)Nc1ccc2c(c1)OCO2 (stereo not drawn),-3,-12,0.9,2,3,0.9
COc1ccc(CS(=O)(=O)/C(Cl)=C(/Cl)C(=O)Nc2ccc(OC)nc2)cc1,32,-51,1,4,63*,1
COC(=O)CS(=O)(=O)c1cc(Br)cc2c1N(C(C)=O)CC2,-4,-31,0.9,2,16,0.9
CCCCc1ccc(S(=O)(=O)NCCc2ccncc2)cc1,84*,15,1,22,6,1
CCCN(CCC)C(=O)Cn1c(=O)c2ccccc2n2c(=S)sc(-c3ccccc3C)c12,98*,2,0.8,-6,2,0.9
c1ccc(Oc2cccc(OCCCCN3CCCC3)c2)cc1,99*,6,1.1,0,27,0.6
COc1cccc(NC(=O)c2ccc(NCCCN3CC(C)CC(C)C3)c([N+](=O)[O-])c2)c1 (stereo not drawn),-4,47,1.2,-2,30,1.1
O=C(c1cccnc1)N1CCN(C/C=C/c2ccccc2)CC1,-7,-23,1,-125,-2,1
O=C(CSC1CN(C(c2ccccc2)c2ccccc2)C1)N/N=C/c1ccccc1,·,19,·,14,·,·
CC/C(=N/Nc1cccc(Cl)c1)c1cnnc(SC)n1,26,-28,1.1,·,0,1.1
CC(C)CC1NC(=O)N(Cc2nc3ccccc3s2)C1=O (stereo not drawn),·,-11,·,3,·,·
CN(Cc1ccccc1)C(=O)c1nc2ccccn2c1CNCCOc1cccnc1,-4,-3,0.9,-3,-23,0.9
CCCC1CC(CSC(=N)N)OC1=O (stereo not drawn),-8,-27,1,15,-14,1.1
COc1ccc(-n2c3c(c(=O)[nH]c2=O)C(NS(=O)(=O)c2ccc(Cl)cc2)(C(F)(F)F)C(=O)N3)cc1 (stereo not drawn),·,-16,·,·,·,·
SMILES,L major viab,m-calpain inh,PMI activator,Rad51 HR inh,WT yeast gro inh,PMI act satM6P
CC(C)(C)c1ccc(OCc2cnc(Cl)s2)cc1,-6,25,0.9,8,36,1
COc1ccc(OC)c(C2=NOC(C(=O)N3CCCc4ccccc43)C2)c1 (stereo not drawn),13,-7,1,-9,-6,1.2
O=C(CCN1CCCCC1)c1ccccc1,74*,-30,1.1,1,-13,1.1
Clc1ccccc1CN(Cc1ccccc1)C(c1cccs1)c1nnnn1C1CCCC1 (stereo not drawn),60*,24,1,6,-4,1
O=C(c1cccnc1)N1CCN(CCCc2ccccc2)CC1,80*,-1,1,-1,-1,1
O=C(N/N=C/c1ccccn1)c1cc(-c2ccccc2Cl)n[nH]1,47,0,1.1,11,-4,1.2
CC1(C)CC(n2c(NCCO)nc3c(c2=O)C2(CCCC2)Cc2ccccc2-3)CCO1 (stereo not drawn),100*,·,0.9,0,20,0.9
O=C(Nc1ccc(F)cc1)NC1(C(=O)NCc2cccs2)CCCCC1,87*,29,1,3,5,0.9
O=C(Oc1ccc(/C=N/Nc2ccccc2)cc1)c1ccccc1,50,3,1.5,-4,23,2.3*
CCOC(=O)c1[nH]c2ccc(OC)cc2c1NC(=O)CN1CCC2(CC1)OCCO2,-5,i,0.9,1,9,1
CCC(C)NC(=O)C1CCCN1S(=O)(=O)c1ccc(Cl)cc1 (stereo not drawn),0,20,1,0,15,1
Cc1ccc(OCC(=O)c2ccc3c(c2)CCCC3)cc1C,-3,-11,0.8,-5,58*,0.9
CCCN(CC(=O)Nc1cccc(Br)c1)CC(=O)Nc1ccc(F)c(F)c1F,7,22,0.8,12,69*,0.9
COc1ccc(CSc2nc3ccccc3c(=O)n2CCCN2CCOCC2)cc1F,98*,-23,0.8,6,46,0.9
COC(=O)COc1ccc(S(=O)(=O)NCCC2=CCCCC2)cc1C,-9,-5,0.9,45*,-20,1
Cc1ccc(-n2[nH]c3c4c(ccc3c2=O)C(=O)c2ccccc2C4=O)cc1,-4,7,0.9,-1,2,0.9
Cc1c(Cl)cccc1NC(=O)CN1CCC(C(O)(c2ccccc2)c2ccccc2)CC1,21,-18,0.9,-4,0,0.9
COc1ccc(-c2nc3ccccc3s2)cc1,0,16,1,-10,28,1

# Bioassay records deposited in PubChem BioAssay by several laboratories.
